ChEMBL document CHEMBL4819032, “Structure-based design of highly selective 2,4,5-trisubstituted pyrimidine CDK9 inhibitors as anti-cancer agents” (Eur J Med Chem, 2021)
Activity calls are given as the source filed them. The calls are words filed in the database; no cut-off is given here.

Key:
[1] = system: A2780; assay: Induction of cell cycle arrest in human A2780 cells assessed as accumulation at pre-G1 phase at 2 uM after 24 hrs by propidium iodide staining based flow cytometric analysis (reference value: 1.2%); assay type: functional
[2] = species on record: Homo sapiens; assay: Selectivity index, ratio of Ki for inhibition of recombinant human full length […]
[3] = system: A2780; assay: Induction of apoptosis in human A2780 cells assessed as late apoptotic cells at 5 uM after 24 hrs by Annexin V-FITC/PI staining based flow cytometric analysis (reference value: 2.8%); assay type: functional
Method in brief: (§1)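 A2780 cells cultured 24 h in medium alone or with varying inhibitor concentrations, then stained with FITC-annexin V/PI per kit protocol and analysed by flow cytometry. Run in triplicate and repeated at least twice; significance by one-way ANOVA, p < 0.01.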

[4] = system: A2780; assay: Induction of apoptosis in human A2780 cells assessed as viable cells at 0.5 uM after 24 hrs by Annexin V-FITC/PI staining based flow cytometric analysis (reference value: 92%); assay type: functional; conditions: read-out: Activity; method in brief: as §1
[5] = system: A2780; assay: Induction of apoptosis in human A2780 cells assessed as early apoptotic cells at 5 uM after 24 hrs by Annexin V-FITC/PI staining based flow cytometric analysis (reference value: 1.6%); assay type: functional; method in brief: as §1
[6] = Growth inhibition of patient derived CLL cells after 48 hrs by annexin V-FITC staining based flow cytometric analysis; assay type: functional; conditions: Homo sapiens, CLL-CII
Method in brief: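 Freshly isolated primary CLL cells (10⁶/mL) in RPMI with 10% foetal calf serum, L-glutamine, penicillin and streptomycin, 37 °C, 5% CO₂, exposed to inhibitor for 48 h. Cells labelled with CD19-APC and annexin V-FITC; apoptosis quantified by flow cytometry in CD19+ cells. LD50 is the concentration killing 50% of CLL cells.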

[7] = system: A2780; assay: Induction of cell cycle arrest in human A2780 cells assessed as accumulation at pre-G1 phase after 24 hrs by propidium iodide staining based flow cytometric analysis; assay type: functional; conditions: dose 0.5-5 µM
Method in brief: (§2)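 4 × 10⁵ A2780 cells cultured 24 h in medium alone or with varying inhibitor concentrations, harvested into hypotonic fluorochrome solution (0.1% sodium citrate, 0.1% Triton X-100, propidium iodide, 100 ug/ml RNase A), and DNA content analysed by flow cytometry. Representative of three independent experiments.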

[8] = system: A2780; assay: Induction of cell cycle arrest in human A2780 cells assessed as accumulation at S phase at 5 uM after 24 hrs by propidium iodide staining based flow cytometric analysis (reference value: 20%); assay type: functional; method in brief: as §2
[9] = system: A2780; assay: Induction of cell cycle arrest in human A2780 cells assessed as accumulation at G1/G0 phase at 0.5 uM after 24 hrs by propidium iodide staining based flow cytometric analysis (reference value: 56.7%); assay type: functional; method in brief: as §2
[10] = system: A2780; assay: Induction of cell cycle arrest in human A2780 cells assessed as accumulation at S phase at 2 uM after 24 hrs by propidium iodide staining based flow cytometric analysis (reference value: 20%); assay type: functional; method in brief: as §2
[11] = system: MCF7; assay: Growth inhibition of human MCF7 cells after 48 hrs by MTT assay; assay type: functional
[12] = system: A2780; assay: Induction of apoptosis in human A2780 cells assessed as reduction in XIAP protein expression after 24 hrs by Western blot analysis; assay type: functional, cell-based; conditions: dose 0.5-5 µM
Method in brief: (§3)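 A2780 cells treated for 24 h over a concentration series, then lysates analysed by Western blotting.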

[13] = system: A2780; assay: Induction of cell cycle arrest in human A2780 cells assessed as accumulation at pre-G1 phase at 5 uM after 24 hrs by propidium iodide staining based flow cytometric analysis (reference value: 1.2%); assay type: functional
[14] = system: A2780; assay: Induction of apoptosis in human A2780 cells assessed as necrotic cells at 5 uM after 24 hrs by Annexin V-FITC/PI staining based flow cytometric analysis (reference value: 3.6%); assay type: functional; method in brief: as §1
[15] = system: A2780; assay: Induction of apoptosis in human A2780 cells assessed as early apoptotic cells at 0.5 uM after 24 hrs by Annexin V-FITC/PI staining based flow cytometric analysis (reference value: 1.6%); assay type: functional; method in brief: as §1
[16] = system: A2780; assay: Induction of apoptosis in human A2780 cells assessed as increase in cleaved PARP protein expression at 0.5 to 5 uM after 24 hrs by Western blot analysis; assay type: functional, cell-based; conditions: dose 0.5-5 µM; method in brief: as §3
[17] = system: A2780; assay: Induction of cell cycle arrest in human A2780 cells assessed as accumulation at S phase at 0.5 uM after 24 hrs by propidium iodide staining based flow cytometric analysis (reference value: 20%); assay type: functional; method in brief: as §2
[18] = system: A2780; assay: Induction of cell cycle arrest in human A2780 cells assessed as accumulation at G2/M phase at 1 uM after 24 hrs by propidium iodide staining based flow cytometric analysis (reference value: 21.6%); assay type: functional; method in brief: as §2
[19] = system: HCT-116; assay: Induction of apoptosis in human HCT-116 cells assessed as reduction in Mcl-1 protein expression after 24 hrs by Western blot analysis; assay type: functional, cell-based; conditions: dose 0.5-5 µM
[20] = target: Cyclin-dependent kinase 9 (Homo sapiens) (UniProt P50750); assay: Inhibition of CDK9 in human A2780 cells assessed as reduction in RNAP2 phosphorylation at ser2 residues after 24 hrs by Western blot analysis; assay type: cell-based; conditions: dose 0.5-5 µM
Chain of Cyclin-dependent kinase 9 (Homo sapiens) (P50750 whole entry): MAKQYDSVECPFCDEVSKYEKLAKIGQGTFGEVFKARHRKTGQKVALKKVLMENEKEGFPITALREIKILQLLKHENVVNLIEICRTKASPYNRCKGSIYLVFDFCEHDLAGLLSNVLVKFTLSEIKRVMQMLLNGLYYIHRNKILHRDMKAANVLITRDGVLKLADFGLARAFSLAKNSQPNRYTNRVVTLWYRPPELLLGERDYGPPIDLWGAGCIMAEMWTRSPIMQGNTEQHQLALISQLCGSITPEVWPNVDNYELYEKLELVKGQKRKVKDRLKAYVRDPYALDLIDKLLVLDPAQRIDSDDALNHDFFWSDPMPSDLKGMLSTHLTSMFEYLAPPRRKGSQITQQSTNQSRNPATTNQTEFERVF

[21] = system: A2780; assay: Induction of apoptosis in human A2780 cells assessed as late apoptotic cells at 0.5 uM after 24 hrs by Annexin V-FITC/PI staining based flow cytometric analysis (reference value: 2.8%); assay type: functional; method in brief: as §1
[22] = system: A2780; assay: Induction of cell cycle arrest in human A2780 cells assessed as accumulation at G1/G0 phase at 5 uM after 24 hrs by propidium iodide staining based flow cytometric analysis (reference value: 56.7%); assay type: functional; method in brief: as §2
[23] = species on record: Homo sapiens; assay: Selectivity index, ratio of Ki for inhibition of recombinant human full length CDK9/Cyclin T1 to Ki for inhibition of recombinant human full length CDK7/Cyclin H
[24] = system: A2780; assay: Induction of apoptosis in human A2780 cells assessed as early apoptotic cells at 1 uM after 24 hrs by Annexin V-FITC/PI staining based flow cytometric analysis (reference value: 1.6%); assay type: functional; method in brief: as §1
[25] = system: A2780; assay: Induction of cell cycle arrest in human A2780 cells assessed as accumulation at G2/M phase at 5 uM after 24 hrs by propidium iodide staining based flow cytometric analysis (reference value: 21.6%); assay type: functional; method in brief: as §2
[26] = system: HCT-116; assay: Induction of apoptosis in human HCT-116 cells assessed as increase in p53 protein expression at 0.5 to 5 uM after 24 hrs by Western blot analysis; assay type: functional, cell-based; conditions: dose 0.5-5 µM
[27] = system: HCT-116; assay: Induction of apoptosis in human HCT-116 cells assessed as reduction in Mcl-1 protein expression at 5 uM after 6 to 12 hrs by Western blot analysis; assay type: functional, cell-based; conditions: time 6-12 hrs
[28] = system: Aurora kinase A (Homo sapiens), O14965 [UNDEFINED MUTATION]; assay: Inhibition of recombinant human full length Aurora-A I31F mutant using LRRASLG as substrate incubated for 40 mins by scintillation counting method
Chain of Aurora kinase A (Homo sapiens), O14965 [UNDEFINED MUTATION] (O14965 whole entry, looked up, stated change not applied): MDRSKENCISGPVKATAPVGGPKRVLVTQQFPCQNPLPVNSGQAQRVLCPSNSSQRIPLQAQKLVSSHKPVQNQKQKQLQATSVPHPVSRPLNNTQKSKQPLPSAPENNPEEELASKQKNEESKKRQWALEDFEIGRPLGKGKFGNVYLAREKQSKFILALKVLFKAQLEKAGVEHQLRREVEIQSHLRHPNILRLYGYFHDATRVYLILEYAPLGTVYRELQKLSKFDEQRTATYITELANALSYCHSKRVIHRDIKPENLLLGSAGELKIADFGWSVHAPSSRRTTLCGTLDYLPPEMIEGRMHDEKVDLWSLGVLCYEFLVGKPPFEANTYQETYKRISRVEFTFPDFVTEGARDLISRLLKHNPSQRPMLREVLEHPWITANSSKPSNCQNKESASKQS
Method in brief: (§4)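 The 60-kinase diversity panel was run as a radiometric assay with ATP at each kinase's Km(app). Compound was tested at one fixed concentration across all kinases.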

[29] = target: Tyrosine-protein kinase Fyn (Homo sapiens) (UniProt P06241); assay: Inhibition of recombinant human full length FYN using KVEKIGEGTYGVVYK as substrate incubated for 40 mins by scintillation counting method; method in brief: as §4
Chain of Tyrosine-protein kinase Fyn (Homo sapiens) (P06241 2-537 limits assumed): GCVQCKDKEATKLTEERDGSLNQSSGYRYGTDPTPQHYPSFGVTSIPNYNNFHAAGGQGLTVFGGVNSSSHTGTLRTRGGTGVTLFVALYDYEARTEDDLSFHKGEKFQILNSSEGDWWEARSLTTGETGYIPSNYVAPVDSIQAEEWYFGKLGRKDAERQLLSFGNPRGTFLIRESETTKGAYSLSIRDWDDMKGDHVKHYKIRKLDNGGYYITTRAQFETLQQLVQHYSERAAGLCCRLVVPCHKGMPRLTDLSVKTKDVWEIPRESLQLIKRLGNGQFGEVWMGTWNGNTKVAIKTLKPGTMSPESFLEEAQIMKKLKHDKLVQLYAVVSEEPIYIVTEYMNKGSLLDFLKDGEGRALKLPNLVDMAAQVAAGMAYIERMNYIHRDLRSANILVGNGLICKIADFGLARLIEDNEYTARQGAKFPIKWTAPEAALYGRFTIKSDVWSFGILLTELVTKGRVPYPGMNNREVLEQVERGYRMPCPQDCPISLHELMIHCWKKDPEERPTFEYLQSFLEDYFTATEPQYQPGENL

[30] = system: A2780; assay: Induction of apoptosis in human A2780 cells assessed as necrotic cells at 2 uM after 24 hrs by Annexin V-FITC/PI staining based flow cytometric analysis (reference value: 3.6%); assay type: functional; method in brief: as §1

Ratio Ki [2]: 100
GI50 [11]: 1.34 µM
inhibition [20]: Dose-Dependent Effect
Ratio Ki [23]: > 50
inhibition [28]: Active
inhibition [29]: Active
SMILES: CNc1nc(C)c(-c2nc(Nc3cccc(N4CCN5CCC4CC5)c3)ncc2C)s1
Activity [1]: 8.3%
Activity [3]: 47.2%
viability at 0.5 µM [4]: 88.3%
Activity [5]: 24.65%
GI50 [6]: 1.5 µM
Activity [7]: Dose-Dependent Effect
Activity [8]: 10.8%
Activity [9]: 59.8%
Activity [10]: 8.3%
Activity [12]: Dose-Dependent Effect
Activity [13]: 34%
Activity [14]: 5.6%
Activity [15]: 3.6%
Activity [16]: Active
Activity [17]: 15.3%
Activity [18]: 34.2%
Activity [19]: Dose-Dependent Effect
Activity [21]: 6.2%
Activity [22]: 31.5%
Activity [24]: 9.3%
Activity [25]: 23.5%
Activity [26]: Active
Activity [27]: Active
Activity [30]: 2.5%
